{
  "source": "PubChem BioAssay AID617",
  "about": "(SRMLSC, 2007)",
  "data": [
    {"test_system": "E. coli BW25113 ΔtolC growth inhibition, OD615", "assay": "growth inhibitors of E. coli tolC mutant, dose response, strain BW25113 ΔtolC::kan (AID 617)", "how_it_was_run": "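System: E. coli BW25113 ΔtolC::kan bacteria. Amount: 1:1000 diluted subculture inoculum. Medium: LB broth supplemented with kanamycin at 50 µg/mL. Compound dosing: serial dilution series of compound. Schedule: 20 h exposure at 37 °C. Detection: OD615. Measure: IC50 of bacterial growth inhibition. Benchmarks: chloramphenicol control, 30 µM final.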", "units": {"IC50": "µM"}, "values": [
      {"smiles": "O=C(NC1CCCC1)c1sc(=S)n2c1[nH]c(=O)c1ccccc12", "IC50": 0.56},
      {"smiles": "Cc1ccc(NC(=O)c2nnn(-c3cc(C)cc(C)c3)c2N)cc1", "IC50": 21.9},
      {"smiles": "CCN(C1CCCCC1)S(=O)(=O)c1ccc(OC)c(C)c1", "IC50": 16.9},
      {"smiles": "O=S(=O)(N1CCCCC1)n1c(Cc2ccccc2)nc2ccccc21", "IC50": 6.89},
      {"smiles": "COC(=O)c1ccc(CSc2nc3ccccc3o2)cc1", "IC50": 20.2},
      {"smiles": "CCOc1ccc(OCCSc2nnnn2C2CCCCC2)cc1", "IC50": 14.5},
      {"smiles": "COc1ccc(-c2nc(-c3cccs3)c(-c3cccs3)[nH]2)cc1O", "IC50": 6.09},
      {"smiles": "COCc1nnc(NC(=O)c2ccc(S(=O)(=O)N(C)c3ccccc3)cc2)o1", "IC50": 6.56},
      {"smiles": "Cc1cccc(N2CC(c3nc4ccccc4n3C)CC2=O)c1C", "note": "(configuration not stated)", "IC50": 4.93},
      {"smiles": "C=C(C)COc1ccc(-c2ncncc2Oc2ccc(OC)cc2)c(O)c1", "IC50": 14},
      {"smiles": "N#Cc1ccc(CSc2nnc(-c3cccs3)n2-c2ccccc2)cc1", "IC50": 15.6},
      {"smiles": "O=c1[nH]c(=O)n(C2CCCCCC2)c(O)c1C=NCc1ccc(F)cc1", "IC50": 14.6},
      {"smiles": "Cc1cc(OCCCC(=O)N2CCCCC2)cc(C)c1Cl", "IC50": 28.2},
      {"smiles": "CCOC(=O)C1=C(C)NC(SCC(=O)Nc2cc(C)on2)=C(C#N)C1c1cccs1", "note": "(configuration not stated)", "IC50": 11},
      {"smiles": "O=C(NCc1ccc2c(c1)OCO2)c1ccc(COc2cccc(Cl)c2)o1", "IC50": 7.25},
      {"smiles": "Cc1noc(C)c1S(=O)(=O)N(CCc1ccccc1)Cc1ccccc1", "IC50": 16.6},
      {"smiles": "O=S(=O)(NCCSc1ccc(Cl)cc1)c1ccc2c(c1)OCCO2", "IC50": 8.89},
      {"smiles": "O=C(Nc1ccc(CN2CCOCC2)cc1)c1ccc(-c2ccc(Br)cc2)o1", "IC50": 30.4},
      {"smiles": "O=C(c1ccccc1CCc1ccccc1)N1CCN(c2ccccn2)CC1", "IC50": 8.38},
      {"smiles": "Cc1cc(C)n(-c2nc3ccccc3nc2N2CCCCCC2)n1", "IC50": 18.4},
      {"smiles": "CCc1cc(C(=O)COc2ccccc2F)c(O)cc1O", "IC50": 10.8},
      {"smiles": "CC(C)(C)c1ccc(OCc2nc(-c3ccccn3)no2)c(Br)c1", "IC50": 6.81},
      {"smiles": "NC1C2CN(c3nc4c(cc3F)c(=O)c(C(=O)O)cn4-c3ccc(F)cc3F)CC12", "note": "(configuration not stated)", "IC50": "< 0.2"},
      {"smiles": "CCCCCn1c(-c2ccco2)nc2nc3ccccc3nc21", "IC50": 84.8},
      {"smiles": "CCN(c1cccc(C(F)(F)F)c1)S(=O)(=O)c1ccc2c(c1)CCN2C(=O)C1CC1", "IC50": 50.9},
      {"smiles": "O=C1c2[nH]nc(-c3ccccc3O)c2C(c2cccc(Cl)c2)N1CC1CCCO1", "note": "(configuration not stated)", "IC50": 4.35},
      {"smiles": "Cc1ccc2c(c1)NC(=O)C(CC(=O)NCCCN1CCN(c3cc(Cl)ccc3C)CC1)O2", "note": "(configuration not stated)", "IC50": 2.67}
    ]}
  ]
}
